PC50, Activity and inhibition data for 14 molecules are collected here from ChEMBL document CHEMBL4340559, “Design and synthesis of functionalized coumarins as potential anti-austerity agents that eliminates cancer cells' tolerance to nutrition starvation” (Bioorg Med Chem Lett, 2019).

Data set [1] deals with PANC-1. Put plainly: Antiausteritic activity against human PANC1 cells in nutrient-deprived medium measured after 24 hrs by WST8 assay. It counts as functional. For orientation: Tetrazolium dyes change colour on reduction, which living cells bring about.
Data set [2] relates to PANC-1. Nature of the data set: Cytotoxic activity against human PANC1 cells in nutrient-rich medium measured after 24 hrs by WST8 assay. In kind it is cell-based. To be noted: panc-1, 24 h.
Data set [3] deals with PANC-1. Nature of the data set: Antiausteritic activity against human PANC1 cells in nutrient deprived medium assessed as plasma blebbing at 1.25 uM after 24 hrs by ethidium bromide/acridine orange staining based phase contrast microscopic method. It counts as functional, cell-based. Summed up:
(§1)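 PANC-1 cells exposed 24 h in nutrient-deprived medium (NDM) alongside untreated control, then stained with ethidium bromide/acridine orange. AO enters all cells and fluoresces green. EB enters only dead or dying cells and fluoresces red. Cells were scored by fluorescence colour and morphology.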

For data set [4], the system named is PANC-1. Nature of the data set: Inhibition of colony formation in human PANC1 cells at 12.5 to 50 uM in the nutrient rich DMEM media treated for 24 hrs followed by compound washout and subsequent incubation for 10 days by crystal violet staining based assay. In kind it is functional, cell-based. Summed up:
(§2)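 PANC-1 cells were exposed 24 h to 12.5, 25 or 50 μM in nutrient-rich DMEM. Medium was then replaced with fresh DMEM and cells grown 10 d to form colonies. Read-out was the average area occupied by colonies relative to untreated control wells. Three replications; significance set at p < 0.05 versus control.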

The test system of data set [5] is PANC-1. Put plainly: Antiausteritic activity against human PANC1 cells in nutrient deprived medium assessed as cell shrinkage at 5 uM measured at 7 hrs by automated time-lapse microscopic method. In kind it is functional, cell-based. Summed up:
(§3)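 PANC-1 cells in NDM were held in a stage-top incubator with 5 μM compound, with untreated NDM control run alongside. Images were captured every 10 min for 24 h. Mobility, shrinkage and death were followed over time.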

In data set [6] the test system is PANC-1. Put plainly: Antiausteritic activity against human PANC1 cells in nutrient deprived medium assessed as leakage of cellular contents into culture media at 1.25 uM after 24 hrs by ethidium bromide/acridine orange staining based phase contrast microscopic method. In kind it is functional, cell-based. Summed up: as §1
Data set [7] concerns PANC-1. Nature of the data set: Inhibition of colony formation in human PANC1 cells at 12.5 uM in the nutrient rich DMEM media treated for 24 hrs followed by compound washout and subsequent incubation for 10 days by crystal violet staining based assay relative to untreated control. In kind it is functional. Summed up:
as §2

Data set [8] deals with PANC-1. Put plainly: Inhibition of colony formation in human PANC1 cells at 50 uM in the nutrient rich DMEM media treated for 24 hrs followed by compound washout and subsequent incubation for 10 days by crystal violet staining based assay relative to untreated control. In kind it is functional. Summed up:
as §2

The test system of data set [9] is PANC-1. Nature of the data set: Antiausteritic activity against human PANC1 cells in nutrient deprived medium assessed as rupture of cell membrane at 1.25 uM after 24 hrs by ethidium bromide/acridine orange staining based phase contrast microscopic method. It counts as functional. Summed up:
as §1

The test system of data set [10] is PANC-1. Put plainly: Inhibition of colony formation in human PANC1 cells at 25 uM in the nutrient rich DMEM media treated for 24 hrs followed by compound washout and subsequent incubation for 10 days by crystal violet staining based assay relative to untreated control. It counts as functional. Summed up: as §2
For data set [11], the system named is PANC-1. Nature of the data set: Antiausteritic activity against human PANC1 cells in nutrient deprived medium assessed as inhibition of cell mobility at 5 uM measured within 4 hrs by automated time-lapse microscopic method. In kind it is functional, cell-based. Summed up: as §3
The subject of data set [12] is PANC-1. Nature of the data set: Antiausteritic activity against human PANC1 cells in nutrient deprived medium assessed as cell death at 5 uM measured at 13 to 20 hrs by automated time-lapse microscopic method. It counts as functional, cell-based. The procedure, abridged: as §3
The test system of data set [13] is PANC-1. Nature of the data set: Antiausteritic activity against human PANC1 cells in nutrient deprived medium assessed as appearance of rounded cells at 1.25 uM after 24 hrs by ethidium bromide/acridine orange staining based phase contrast microscopic method. It counts as functional, cell-based. Summed up: as §1

Activity calls are given as the source filed them. The calls are words filed in the database; no cut-off is given here. Bounds are passed on as bounds.

In the data set on PANC-1 [1], `O=C(NCCCc1ccccc1Cl)c1cc2ccc(O)cc2oc1=O` showed a PC50 of 12.6 µM. Moreover, the Activity entry in the data set with PANC-1 [2] is “Non-Toxic”.

With `O=C(NCCCc1ccc(Cl)cc1Cl)c1cc2ccc(O)cc2oc1=O`, the PC50 with PANC-1 [1] is 3.45 µM. Further, the Activity result in the data set with PANC-1 [2] is “Non-Toxic”.

As usually defined, the inhibition is how much of the control response was suppressed. For the molecule `O=C(NCCCc1ccccc1)c1cc2ccc(O)cc2oc1=O`, the outcome with PANC-1 [3], in the data set on PANC-1 [5], with PANC-1 [6], in the data set with PANC-1 [9], in the data set with PANC-1 [11] and in the data set on PANC-1 [12] was Active. Moreover, in the data set with PANC-1 [13], the result was Active. For the same molecule, the inhibition result in the data set on PANC-1 [4] was “Dose-dependent effect”. Moreover, the PC50 with PANC-1 [1] came out at 0.44 µM. Besides, 12.5 µM produced 8% inhibition in the data set with PANC-1 [7]. Besides, in the data set on PANC-1 [8], 50 µM produced 19% inhibition. Further, the inhibition at 25 µM with PANC-1 [10] amounted to 11%. The Activity entry with PANC-1 [2] is reported as “Non-Toxic”.

`O=C(NCCCc1ccc(Cl)cc1)c1cc2ccc(O)cc2oc1=O`: in the data set with PANC-1 [1], the PC50 was found to be 0.51 µM. Moreover, in the data set on PANC-1 [2], the Activity result is “Non-Toxic”.

`O=C(NCc1ccccc1)c1cc2ccc(O)cc2oc1=O` returned a PC50 with PANC-1 [1] above 100 µM. For the same molecule, in the data set with PANC-1 [2], the Activity result is listed as “Non-Toxic”.

In the data set with PANC-1 [1], `O=C(NCCCc1cccc(Cl)c1)c1cc2ccc(O)cc2oc1=O` showed a PC50 of 3.92 µM. In addition, the Activity result in the data set with PANC-1 [2] is on record as “Non-Toxic”.

In the data set on PANC-1 [1], `O=C(NCCc1ccccc1)c1cc2ccc(O)cc2oc1=O` had a PC50 above 100 µM. The Activity result in the data set with PANC-1 [2] is given as “Non-Toxic”.

The molecule `O=C(NCCCc1ccccc1)c1cc2ccccc2oc1=O` registered a PC50 in the data set on PANC-1 [1] above 100 µM. For the same molecule, the Activity result in the data set with PANC-1 [2] is recorded as “Non-Toxic”.

In the data set with PANC-1 [1], `O=C(NCCCc1ccccc1)c1cc2c(O)cccc2oc1=O` yielded a PC50 above 100 µM. Further, in the data set on PANC-1 [2], the Activity entry was “Non-Toxic”.

On to `O=C(NCCCc1ccccc1)c1cc2cccc(O)c2oc1=O`, for which, in the data set with PANC-1 [1], the PC50 came out at 3.28 µM. Besides, the Activity result in the data set with PANC-1 [2] was “Non-Toxic”.

As for `O=C(NCCCc1cccc(Cl)c1Cl)c1cc2ccc(O)cc2oc1=O`, the PC50 with PANC-1 [1] was found to be 7.48 µM. In the data set with PANC-1 [2], the Activity result is reported as “Non-Toxic”.

`O=C(NCCCc1ccccc1)c1cc2cc(O)ccc2oc1=O` displayed a PC50 with PANC-1 [1] above 100 µM. Also, the Activity result with PANC-1 [2] is “Non-Toxic”.

In the case of `O=C(NCCCC1CCCCC1)c1cc2ccc(O)cc2oc1=O`, the PC50 with PANC-1 [1] was 2.19 µM. Also, in the data set on PANC-1 [2], the Activity result is “Non-Toxic”.

Molecule `O=C(NCCCCc1ccccc1)c1cc2ccc(O)cc2oc1=O` came in with a PC50 with PANC-1 [1] of 4.7 µM. Moreover, in the data set with PANC-1 [2], the Activity entry is listed as “Non-Toxic”.
